The source of these data is ChEMBL document CHEMBL1138345, “Scouting human A3 adenosine receptor antagonist binding mode using a molecular simplification approach: from triazoloquinoxaline to a pyrimidine skeleton as a key study” (J Med Chem, 2007).

In general, IC50 refers to the midpoint of a concentration-inhibition curve. By inhibition is commonly meant the percentage by which the read-out fell short of the control. Broadly, the Ki is the dissociation constant of the complex between target and ligand, obtained from inhibition or displacement. A low value points to a stronger hold on the target.

Assay [1] addresses T1, Adenosine receptor A3 (Homo sapiens, UniProt P0DMS8).
T1 sequence (P0DMS8 whole entry): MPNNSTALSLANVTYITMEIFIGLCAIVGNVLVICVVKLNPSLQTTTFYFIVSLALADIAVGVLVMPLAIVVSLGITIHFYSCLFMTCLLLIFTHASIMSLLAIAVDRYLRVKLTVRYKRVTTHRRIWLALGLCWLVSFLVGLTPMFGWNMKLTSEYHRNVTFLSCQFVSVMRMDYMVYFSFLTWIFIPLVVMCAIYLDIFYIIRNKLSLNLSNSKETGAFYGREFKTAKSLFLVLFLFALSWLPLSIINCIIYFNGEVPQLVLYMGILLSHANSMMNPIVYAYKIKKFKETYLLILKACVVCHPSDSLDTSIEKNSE
The experiment in a line: Activity at human adenosine A3 receptor expressed in CHO cells assessed as antagonism of Cl-IB-MECA-inhibited cAMP production. Format: functional, cell-based. Put shortly: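 CHO cells stably expressing hA3, washed, trypsinized, 1 × 10⁶ cells/assay, preincubated 10 min at 37 °C in buffered salt–glucose medium (pH 7.4) with adenosine deaminase 2 IU/ml and Ro 20-1724. Forskolin 1 µM plus Cl-IB-MECA 100 nM. Stopped with cold 6% TCA, ether-extracted, cAMP by [³H]cAMP competition protein binding. IC50 from sigmoid nonlinear regression; means ± SEM of four experiments.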

Assay [2] concerns the target T2, Adenosine receptor A1 (Homo sapiens) (UniProt P30542).
T2 sequence (whole entry): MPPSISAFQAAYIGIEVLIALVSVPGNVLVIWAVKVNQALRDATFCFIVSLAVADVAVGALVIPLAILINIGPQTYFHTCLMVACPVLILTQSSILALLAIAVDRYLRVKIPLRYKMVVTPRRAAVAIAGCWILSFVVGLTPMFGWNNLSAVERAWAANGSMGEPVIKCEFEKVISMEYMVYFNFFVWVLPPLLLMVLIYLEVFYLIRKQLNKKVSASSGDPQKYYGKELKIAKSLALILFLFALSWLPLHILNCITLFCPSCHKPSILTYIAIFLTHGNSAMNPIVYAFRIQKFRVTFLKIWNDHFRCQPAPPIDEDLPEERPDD
Nature of the assay: Displacement of [3H]DPCPX from human adenosine A1 receptor expressed in CHO cell membranes at 1 uM. Put shortly: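 hA1 CHO membranes (50 µg protein) with 1 nM [³H]DPCPX in 50 mM Tris HCl pH 7.4, 120 min at 25 °C; nonspecific binding with 10 µM CHA; glass-fiber filtration, scintillation counting; % inhibition at 1 µM test compound.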

Assay [3] concerns the target Adenosine receptor A2a (Homo sapiens) (UniProt P29274). Nature of the assay: Displacement of [3H]ZM-241385 from human adenosine A2A receptor expressed in CHO cell membranes at 1 uM. The procedure, abridged:
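Binding of 1 nM [³H]ZM-241385 to hA2A CHO membranes (50 µg protein) in 50 mM Tris HCl, 10 mM MgCl₂, pH 7.4, 60 min at 4 °C; nonspecific binding with 1 µM ZM-241385; filtration and counting; % inhibition at 1 µM test compound.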
A general note: Loss of bound radioactivity is the signal in a displacement assay; it reports binding, not function.

Assay [4] deals with T3, Adenosine receptor A2b (Homo sapiens) (UniProt P29275).
T3 sequence (whole entry): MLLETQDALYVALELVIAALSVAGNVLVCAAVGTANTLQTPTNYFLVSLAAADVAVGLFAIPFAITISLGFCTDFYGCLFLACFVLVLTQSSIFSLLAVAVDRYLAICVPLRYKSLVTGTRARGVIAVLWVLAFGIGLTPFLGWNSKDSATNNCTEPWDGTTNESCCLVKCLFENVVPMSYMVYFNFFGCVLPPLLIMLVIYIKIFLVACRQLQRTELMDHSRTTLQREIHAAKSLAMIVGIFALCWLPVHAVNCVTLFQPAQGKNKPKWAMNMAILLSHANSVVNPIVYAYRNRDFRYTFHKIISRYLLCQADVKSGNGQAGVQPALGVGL
The experiment in a line: Antagonist activity at human adenosine A2B receptor expressed in CHO cells assessed as inhibition of NECA-stimulated cAMP levels at 1 uM. The assay is classed as functional, cell-based. The procedure, abridged: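 Stably transfected hA2B CHO cells, 1 × 10⁶ cells/assay, preincubated 10 min at 37 °C, pH 7.4, with adenosine deaminase 2 IU/ml and Ro 20-1724 as phosphodiesterase inhibitor. Stimulated by 200 nM NECA; test compound at 1 µM. Stopped with cold 6% TCA; cAMP measured by [³H]cAMP competition protein binding with beef adrenal binding protein. Reported as % inhibition.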

The target in assay [5] is T1, Adenosine receptor A3. Nature of the assay: Displacement of [125I]ABMECA from human adenosine A3 receptor expressed in CHO cell membranes. The procedure, abridged: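 hA3 CHO membranes, 50 µg protein, with 0.5 nM [¹²⁵I]AB-MECA in 50 mM Tris HCl, 10 mM MgCl₂, 1 mM EDTA, pH 7.4. At least 6–8 ligand concentrations, 120 min at 4 °C. Nonspecific binding with 1 µM AB-MECA. Filtration, counting. Ki via Cheng–Prusoff from IC50; means ± SEM of four assays, each in duplicate.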

Assay [6] deals with T4, Adenosine receptor A3 (Homo sapiens) (UniProt P0DMS8).
T4 sequence (whole entry): T1 sequence (P0DMS8 whole entry)
The experiment in a line: Displacement of [125I]ABMECA from human adenosine A3 receptor expressed in CHO cell membranes at 1 uM. The procedure, abridged: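 Competition at hA3 CHO membranes (50 µg protein) against 0.5 nM [¹²⁵I]AB-MECA, Tris HCl/MgCl₂/EDTA buffer pH 7.4, 120 min at 4 °C; nonspecific binding with 1 µM AB-MECA; test compound at 1 µM; % inhibition of binding.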

Adenosine receptor A2a (Homo sapiens), sequence (P29274 whole entry): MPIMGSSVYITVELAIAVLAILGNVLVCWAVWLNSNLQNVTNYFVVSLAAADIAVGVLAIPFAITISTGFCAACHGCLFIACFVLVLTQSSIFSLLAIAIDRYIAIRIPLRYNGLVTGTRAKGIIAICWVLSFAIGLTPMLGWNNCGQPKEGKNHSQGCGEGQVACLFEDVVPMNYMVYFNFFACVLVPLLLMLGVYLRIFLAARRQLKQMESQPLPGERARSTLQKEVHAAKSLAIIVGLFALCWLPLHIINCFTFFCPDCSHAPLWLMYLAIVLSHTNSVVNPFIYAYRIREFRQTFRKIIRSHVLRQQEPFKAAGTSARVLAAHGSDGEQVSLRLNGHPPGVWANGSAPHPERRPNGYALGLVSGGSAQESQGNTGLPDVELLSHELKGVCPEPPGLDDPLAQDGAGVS

As to `CC(=O)Nc1nc(C(=O)Nc2ccccc2)c2ccccc2n1`, the concentration for half-maximal inhibition (IC50) on Adenosine receptor A3 [1] is 0.14 µM. Also, the Activity in assay [2] is 25%; in assay [3] it was 7%. Further, in assay [4], the inhibition is 5%. For the same molecule, the inhibitory constant (Ki) on Adenosine receptor A3 [5] came out at 0.0253 µM.
Take `COc1ccc(NC(=O)c2ccnc(N)n2)cc1`: the Activity was determined as 3% in assay [2], 6% in assay [3] and 15% in assay [6]. Also, the inhibition in assay [4] is 3%.
`COc1ccc(NC(=O)c2cc(N)nc3ccccc23)cc1`: the Activity came to 2% in assay [2], 3% in assay [3] and 1% in assay [6]. Also, the inhibition in assay [4] was determined as 3%.
For the molecule `COc1ccc(NC(=O)c2ccnc(NC(=O)c3ccccc3)n2)cc1`, the Activity in assay [2] worked out at 6%; in assay [3] it was 6%; in assay [6], 22%. In addition, the inhibition in assay [4] came to 2%.
Regarding `O=C(Nc1nc(C(=O)Nc2ccccc2)c2ccccc2n1)c1ccccc1`, the Activity in assay [2] is 7%; in assay [3] it was 10%. In addition, in assay [4], the inhibition came to 3%. Besides, the affinity on Adenosine receptor A3 [5] corresponds to a Ki of 0.182 µM.
`O=C(Nc1ccc(Br)cc1)c1nc(=O)[nH]c2ccccc12`: the Activity in assay [2] is 3%; in assay [3] it was 1%. For the same molecule, the inhibition in assay [4] is 2%.
Consider `O=C(Nc1ccccc1)c1cc(=O)[nH]c2ccccc12`, for which the Activity in assay [2] turned out to be 1%; in assay [3], 1%; in assay [6] it was 38%. The inhibition in assay [4] came out at 2%.
Regarding `O=C(Nc1ccccc1)c1nc(=O)[nH]c2ccccc12`, the figures for the Activity in assay [2] and in assay [3] were 22% and 1%, respectively. In assay [4], the inhibition was 4%.
On to `COc1ccc(NC(=O)c2[nH]c(=O)nc3ccccc23)cc1`, for which the IC50 on Adenosine receptor A3 [1] stood at 0.125 µM. This molecule registered a Ki on Adenosine receptor A3 [5] of 0.0195 µM.
In the case of `Nc1nc(C(=O)NC2CCCCC2)c2ccccc2n1`, the Activity is 2% in assay [2], 3% in assay [3] and 21% in assay [6]. Besides, the inhibition in assay [4] stood at 1%.
On to `COc1ccc(NC(=O)c2cc(=O)[nH]c3ccccc23)cc1`, for which the Activity in assay [2] is 4%; in assay [3], 1%; in assay [6], 26%. The inhibition in assay [4] was 3%.
`Cc1ccc(NC(=O)c2[nH]c(=O)nc3ccccc23)cc1` came in with a Ki on Adenosine receptor A3 [5] of 0.0267 µM.
`COc1ccc(NC(=O)c2ccnc(N(C(=O)c3ccccc3)C(=O)c3ccccc3)n2)cc1`: the Activity worked out at 5% in assay [2], 1% in assay [3] and 14% in assay [6]. Also, the inhibition in assay [4] stood at 3%.
The molecule `O=C(Nc1ccc(Br)cc1)c1[nH]c(=O)nc2ccccc12` had a Ki on Adenosine receptor A3 [5] of 0.0272 µM.
Consider `Nc1nc(C(=O)Nc2ccccc2)c2ccccc2n1`, for which the results for the Activity in assay [2] and in assay [3] were 40% and 17%, respectively. Besides, the inhibition in assay [4] stood at 5%. Moreover, the affinity on Adenosine receptor A3 [5] corresponds to a Ki of 0.35 µM.
For the molecule `Cc1ccc(NC(=O)c2nc(N)nc3ccccc23)cc1`, the results for the Activity in assay [2] and in assay [3] were 3% and 5%, respectively. Besides, the inhibition in assay [4] was determined as 4%. The Ki at Adenosine receptor A3 [5] was 0.0983 µM.
For the molecule `Nc1cc(C(=O)Nc2ccccc2)c2ccccc2n1`, the Activity in assay [2] is 1%; in assay [3], 2%; in assay [6], 6%. Further, in assay [4], the inhibition was 5%.
On to `COc1ccc(NC(=O)c2nc(=O)[nH]c3ccccc23)cc1`, for which the Activity in assay [2] was found to be 4%; in assay [3], 1%. The inhibition in assay [4] was 9%.
For `Cc1ccc(NC(=O)c2nc(=O)[nH]c3ccccc23)cc1`, in that order: 21%, 2% and 2%.
Consider `COc1ccc(NC(=O)c2nc(N)nc3ccccc23)cc1`, for which the Activity amounted to 8% in assay [2] and 6% in assay [3]. The inhibition in assay [4] came to 23%. On Adenosine receptor A3 [5], this molecule showed an inhibition constant (Ki) of 0.0875 µM.
Turning to `O=C(Nc1ccccc1)c1[nH]c(=O)nc2ccccc12`, at Adenosine receptor A3 [1], the IC50 was 0.238 µM. On Adenosine receptor A3 [5], the Ki stood at 0.05 µM.
For the molecule `Nc1nc(C(=O)Nc2ccc(Br)cc2)c2ccccc2n1`, the Activity in assay [2] and in assay [3] was 1% throughout. In addition, in assay [4], the inhibition worked out at 2%. The same molecule had a Ki on Adenosine receptor A3 [5] of 0.55 µM.
